In brackets after ≈: the same amount, converted by molar mass.
Assays:
[1] = Thermodynamic aqueous solubility of the compound at pH 7.4 after 24 hrs by UV absorbance based assay; assay type: physicochemical; settings: read-out: Therm_solubility
Method in brief: (§1)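 A 20 mM DMSO stock was diluted 1:100 into pH 7.4 PBS, then shaken at 250 rpm for 3 or 24 h at 22.5 ± 2.5 °C. The mixture was filtered and the filtrate diluted with acetonitrile/universal buffer. Absorbance was read at 310 nm against a 6.25–200 μM calibration curve, in triplicate.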

[2] = AUC (0 to infinity) in Wistar rat at 5 mg/kg, po administered via gavage by LC-MS/MS analysis; assay type: ADME, organism-based; parameters: dose 5 mg/kg, time infinity, route oral; settings: in vivo
Method in brief: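 Wistar rats given a single 5 mg/kg oral dose. Plasma concentration–time profiles were plotted as mean ± SEM and sampled through 24 h postdose.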

Histone deacetylase 9 = Histone deacetylase 9 (Homo sapiens, UniProt Q9UKV0); assay: Inhibition of HDAC9 (unknown origin) at 10 uM in presence of ATP relative to control
Method in brief: (§2)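 HDAC enzyme inhibition was run by a contract laboratory.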

Histone deacetylase 11 = Histone deacetylase 11 (Homo sapiens, UniProt Q96DB2); assay: Inhibition of C-terminal His tagged human recombinant HDAC11 (1 to 347 residues) expressed in Baculovirus infected insect cells in presence of ATP; method in brief: as §2
[3] = Thermodynamic aqueous solubility of the compound at pH 7.4 after 3 hrs by UV absorbance based assay; assay type: physicochemical; settings: read-out: Therm_solubility; method in brief: as §1

Histone deacetylase 9, sequence (Q9UKV0 whole entry): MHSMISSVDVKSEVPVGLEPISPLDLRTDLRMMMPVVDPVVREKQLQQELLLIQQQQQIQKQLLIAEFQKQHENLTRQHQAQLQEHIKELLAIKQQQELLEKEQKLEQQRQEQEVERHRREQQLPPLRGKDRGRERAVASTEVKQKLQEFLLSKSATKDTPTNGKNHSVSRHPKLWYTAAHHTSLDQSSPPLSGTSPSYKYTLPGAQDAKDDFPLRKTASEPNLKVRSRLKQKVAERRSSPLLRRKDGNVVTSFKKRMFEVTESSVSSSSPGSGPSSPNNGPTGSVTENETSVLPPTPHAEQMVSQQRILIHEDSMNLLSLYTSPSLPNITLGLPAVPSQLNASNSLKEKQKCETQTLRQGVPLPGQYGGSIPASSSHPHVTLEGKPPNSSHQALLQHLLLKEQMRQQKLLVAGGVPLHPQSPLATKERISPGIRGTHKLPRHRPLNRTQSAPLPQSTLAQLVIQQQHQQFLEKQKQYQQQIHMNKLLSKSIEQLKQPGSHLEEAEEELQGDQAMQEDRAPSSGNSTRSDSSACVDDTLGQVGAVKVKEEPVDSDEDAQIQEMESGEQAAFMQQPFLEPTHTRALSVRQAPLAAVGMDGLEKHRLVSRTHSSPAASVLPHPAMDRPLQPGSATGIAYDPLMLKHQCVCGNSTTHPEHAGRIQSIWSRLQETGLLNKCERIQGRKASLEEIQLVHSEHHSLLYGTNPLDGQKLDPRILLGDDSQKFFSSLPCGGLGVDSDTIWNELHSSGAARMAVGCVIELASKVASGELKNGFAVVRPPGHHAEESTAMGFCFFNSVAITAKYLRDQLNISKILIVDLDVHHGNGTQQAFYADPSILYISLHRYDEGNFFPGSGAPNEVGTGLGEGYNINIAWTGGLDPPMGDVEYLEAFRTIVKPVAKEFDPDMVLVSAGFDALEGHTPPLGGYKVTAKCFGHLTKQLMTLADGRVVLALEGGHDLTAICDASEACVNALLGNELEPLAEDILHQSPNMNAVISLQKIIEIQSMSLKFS
Histone deacetylase 11, sequence (Q96DB2 whole entry, the tested form may be a part): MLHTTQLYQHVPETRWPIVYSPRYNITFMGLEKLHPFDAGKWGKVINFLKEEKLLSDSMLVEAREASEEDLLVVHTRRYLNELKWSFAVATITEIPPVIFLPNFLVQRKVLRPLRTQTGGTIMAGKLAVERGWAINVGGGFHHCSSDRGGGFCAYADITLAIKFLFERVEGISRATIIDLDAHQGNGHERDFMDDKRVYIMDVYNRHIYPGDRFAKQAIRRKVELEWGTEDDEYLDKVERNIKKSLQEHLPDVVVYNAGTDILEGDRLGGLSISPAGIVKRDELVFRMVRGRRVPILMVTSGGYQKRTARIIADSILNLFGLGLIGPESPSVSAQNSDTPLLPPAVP

With `O=C(CCCCCCn1cc(-c2ncnc3[nH]ccc23)cn1)NO` the solubility thermodynamic at 24 h [1] was greater than 73 µg/mL, the AUC(0-inf) [2] was 12.3 ng·h/mL and the inhibition (Histone deacetylase 9) was 30%. For the same compound, the IC50 (Histone deacetylase 11) was 31 nM and the solubility thermodynamic at 3 h [3] was 66.2 µg/mL (≈ 202 µM).

Reference: ChEMBL document CHEMBL4028864 (J Med Chem, 2017)
